# Source: ChEMBL document CHEMBL1149244, “Novel azido and isothiocyanato analogues of [3-(4-phenylalkylpiperazin-1-yl)propyl]bis(4-fluorophenyl)amines as potential irreversible ligands for the dopamine transporter” (J Med Chem, 2004)
# Target: Sodium-dependent dopamine transporter (Rattus norvegicus, UniProt P23977)
# Experiment: Displacement of [3H]WIN-35428 from DAT in Sprague-Dawley rat striatum
# Method in brief: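 Male Sprague-Dawley rat striatal membranes (homogenized in ice-cold modified Krebs-HEPES, pH 7.4; washed by centrifugation), 2.5 mg original wet weight per tube, preincubated 5 min with or without test compound. Nonspecific binding defined with 0.1 mM cocaine. Filtration on BSA-presoaked GF/B filters, scintillation counting. Triplicates. IC50 and Hill coefficient reported.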
# Sodium-dependent dopamine transporter, sequence (P23977 whole entry): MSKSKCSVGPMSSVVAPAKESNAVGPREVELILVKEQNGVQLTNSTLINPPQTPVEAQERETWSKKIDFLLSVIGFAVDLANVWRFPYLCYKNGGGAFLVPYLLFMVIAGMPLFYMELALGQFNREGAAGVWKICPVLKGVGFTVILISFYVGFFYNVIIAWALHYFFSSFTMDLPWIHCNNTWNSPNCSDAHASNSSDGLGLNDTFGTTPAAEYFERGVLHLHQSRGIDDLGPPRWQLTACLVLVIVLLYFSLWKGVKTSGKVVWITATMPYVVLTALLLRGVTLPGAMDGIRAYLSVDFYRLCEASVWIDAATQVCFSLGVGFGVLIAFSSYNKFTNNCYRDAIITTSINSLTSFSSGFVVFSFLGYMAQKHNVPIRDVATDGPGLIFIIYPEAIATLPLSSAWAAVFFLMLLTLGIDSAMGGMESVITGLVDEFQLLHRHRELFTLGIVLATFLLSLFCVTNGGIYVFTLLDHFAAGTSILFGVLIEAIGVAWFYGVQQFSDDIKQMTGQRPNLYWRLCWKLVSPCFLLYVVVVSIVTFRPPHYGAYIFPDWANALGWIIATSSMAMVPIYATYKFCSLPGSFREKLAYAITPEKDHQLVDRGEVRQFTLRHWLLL
row,Compound,IC50
1,[N-]=[N+]=Nc1ccc(CCN2CCN(CCCN(c3ccc(F)cc3)c3ccc(F)cc3)CC2)cc1I,163 nM
2,[N-]=[N+]=Nc1ccc(CCN2CCN(CCOC(c3ccccc3)c3ccccc3)CC2)cc1I,5.61 nM
3,Fc1ccc(N(CCCN2CCN(Cc3ccc(N=C=S)cc3)CC2)c2ccc(F)cc2)cc1,75.4 nM
4,[N-]=[N+]=Nc1ccc(CCCN2CCN(CCCN(c3ccc(F)cc3)c3ccc(F)cc3)CC2)cc1I,282 nM
5,Fc1ccc(N(CCCN2CCN(CCc3ccc(N=C=S)cc3)CC2)c2ccc(F)cc2)cc1,68.3 nM
6,[N-]=[N+]=Nc1ccc(CN2CCN(CCCN(c3ccc(F)cc3)c3ccc(F)cc3)CC2)cc1I,242 nM
7,Fc1ccc(N(CCCN2CCN(CCCc3ccc(N=C=S)c(I)c3)CC2)c2ccc(F)cc2)cc1,95.5 nM
8,Fc1ccc(N(CCCN2CCN(CCCc3ccccc3)CC2)c2ccc(F)cc2)cc1,19.5 nM
9,Fc1ccc(N(CCCN2CCN(CCCc3ccc(N=C=S)cc3)CC2)c2ccc(F)cc2)cc1,99.8 nM
10,Fc1ccc(N(CCCN2CCN(CCc3ccc(N=C=S)c(I)c3)CC2)c2ccc(F)cc2)cc1,66 nM
11,Fc1ccc(N(CCCN2CCN(Cc3ccccc3)CC2)c2ccc(F)cc2)cc1,29.7 nM
